Laboratory results taken from ChEMBL document CHEMBL1121414, “Central nervous system activity of 7-substituted 1-azaphenoxathiin analogues and their oxidation products” (1980).

Experiments:
Mus musculus = species: Mus musculus; assay: The compound was tested for antidepressant activity by its ability to reverse tetrabenazine induced ptosis in mice, perorally; type: functional; conditions: po
Outline: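 Male albino CFI mice (18–22 g), groups of five, dosed po with test drug in methylcellulose suspension (initial screening dose 30 mg/kg). Tetrabenazine methanesulfonate 30 mg/kg was given ip 30 min later, and palpebral opening was scored after 30 min.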

Rattus norvegicus = assay: The compound was tested for antidepressant activity by its ability to inhibit muricidal intraperitoneally; type: functional; conditions: ip
Outline: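 Male Long-Evans rats (200–300 g), groups of five, given test drug ip as a methylcellulose suspension at an initial screening dose of 10 or 20 mg/kg. Mice were presented to the rats 30 min after dosing.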

Question: With NS(=O)(=O)c1ccc2c(c1)Oc1cccnc1S2 as the compound, how does the ED50 (Mus musculus) read?
Answer: Its ED50 is over 30 mg/kg.

Question: And the ED50 (Rattus norvegicus)?
Answer: Its ED50 is 8 mg/kg.

Question: For O=[N+]([O-])c1ccc2c(c1)Oc1cccnc1S2(=O)=O, which ED50 (Mus musculus) is on record?
Answer: The ED50 was 10 mg/kg.

Question: And the ED50 (Rattus norvegicus)?
Answer: Its ED50 is 12 mg/kg.

Question: What does the source list for O=S1(=O)c2ccc(C(F)(F)F)cc2Oc2cccnc21?
Answer: ED50 (Mus musculus): 1 mg/kg; ED50 (Rattus norvegicus): 17 mg/kg

Question: What does the source list for c1ccc2c(c1)Oc1cccnc1S2?
Answer: ED50 (Mus musculus): 8 mg/kg; ED50 (Rattus norvegicus): > 10 mg/kg

Question: For FC(F)(F)c1ccc2c(c1)Oc1cccnc1S2, which ED50 (Mus musculus) is on record?
Answer: The ED50 was 16 mg/kg.

Question: What about the ED50 (Rattus norvegicus) of the same compound?
Answer: The ED50 was over 10 mg/kg.

Question: Which ED50 (Mus musculus) does the source give for O=[N+]([O-])c1ccc2c(c1)Oc1cccnc1S2 here?
Answer: Its ED50 is over 30 mg/kg.

Question: And the ED50 (Rattus norvegicus)?
Answer: The ED50 was 7 mg/kg.

Question: For O=S1(=O)c2ccc(Br)cc2Oc2cccnc21, which ED50 (Mus musculus) is on record?
Answer: The ED50 was 15 mg/kg.

Question: And the ED50 (Rattus norvegicus)?
Answer: The ED50 was 7 mg/kg.

Question: Which ED50 (Mus musculus) does the source give for O=S1(=O)c2ccc(Cl)cc2Oc2cccnc21 here?
Answer: Its ED50 is 18 mg/kg.

Question: And the ED50 (Rattus norvegicus)?
Answer: Its ED50 is over 10 mg/kg.

Question: With COc1ccc2c(c1)Oc1cccnc1S2(=O)=O as the compound, how does the ED50 (Mus musculus) read?
Answer: Its ED50 is over 30 mg/kg.

Question: What about the ED50 (Rattus norvegicus) of the same compound?
Answer: The ED50 was over 10 mg/kg.

Question: Clc1ccc2c(c1)Oc1cccnc1S2 was tested. Which ED50 (Mus musculus) did it give?
Answer: Its ED50 is over 30 mg/kg.

Question: What about the ED50 (Rattus norvegicus) of the same compound?
Answer: Its ED50 is over 10 mg/kg.

Question: For COc1ccc2c(c1)Oc1cccnc1S2, which ED50 (Mus musculus) is on record?
Answer: Its ED50 is over 30 mg/kg.

Question: And the ED50 (Rattus norvegicus)?
Answer: Its ED50 is over 10 mg/kg.

Question: Which results are given for O=S1(=O)c2ccc(NO)cc2Oc2cccnc21?
Answer: ED50 (Mus musculus): 2 mg/kg; ED50 (Rattus norvegicus): > 10 mg/kg

Question: Which results are given for Brc1ccc2c(c1)Oc1cccnc1S2?
Answer: ED50 (Mus musculus): > 30 mg/kg; ED50 (Rattus norvegicus): > 10 mg/kg

Question: How did the ED50 (Mus musculus) turn out when CN(C)CCCN1c2ccccc2CCc2ccccc21 [IMIPRAMINE] was run?
Answer: The ED50 was 2 mg/kg.

Question: What about the ED50 (Rattus norvegicus) of the same compound?
Answer: The ED50 was 20 mg/kg.

Question: Which results are given for O=S1(=O)c2ccccc2Oc2cccnc21?
Answer: ED50 (Mus musculus): 12 mg/kg; ED50 (Rattus norvegicus): > 10 mg/kg
